Measurements taken from ChEMBL document CHEMBL1144840, “Tetrazole based amides as growth hormone secretagogues” (Bioorg Med Chem Lett, 2008).

Experiments:
[1] = target: Growth hormone secretagogue receptor type 1 (Homo sapiens, UniProt Q92847); experiment: Agonist activity at human GHS receptor expressed in H4 cells by FLIPR assay; format: functional, cell-based
[2] = system: Rattus norvegicus; experiment: Stimulation of growth hormone release in rat at 0.17 umol/kg, iv relative to control; format: functional
Procedure, shortened: (§1)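 Fasted male Wistar rats (200–250 g) were anesthetized with ketamine 30 mg/kg plus xylazine 10 mg/kg ip. They were dosed iv at 10 mL/kg in vehicle (10% ethanol, […] V/V), five rats per group. Aortic blood was drawn 15 min post-dose, and plasma rat GH was measured by radioimmunoassay. Results are given as % GH increase ± SEM versus vehicle control.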

[3] = system: Rattus norvegicus; experiment: Stimulation of growth hormone release in rat at 0.052 umol/kg, iv relative to control; format: functional; procedure, shortened: as §1
[4] = system: Rattus norvegicus; experiment: Stimulation of growth hormone release in rat at 0.017 umol/kg, iv relative to control; format: functional; procedure, shortened: as §1

Chain of Growth hormone secretagogue receptor type 1 (Q92847 whole entry): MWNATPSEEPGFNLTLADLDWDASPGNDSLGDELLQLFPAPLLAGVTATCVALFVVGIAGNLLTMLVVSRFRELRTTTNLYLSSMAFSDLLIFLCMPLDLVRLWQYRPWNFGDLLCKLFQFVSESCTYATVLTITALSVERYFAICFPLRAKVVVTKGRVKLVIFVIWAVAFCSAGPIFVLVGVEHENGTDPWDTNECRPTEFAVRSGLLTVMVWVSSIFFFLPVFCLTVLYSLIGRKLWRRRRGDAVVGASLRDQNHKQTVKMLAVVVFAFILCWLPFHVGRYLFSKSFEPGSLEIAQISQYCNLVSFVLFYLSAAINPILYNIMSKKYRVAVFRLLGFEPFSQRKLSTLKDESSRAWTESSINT

| SMILES | EC50 [1] | Intrinsic activity [1] | Activity [2] | Activity [3] | Activity [4] |
| --- | --- | --- | --- | --- | --- |
| CC(C)(N)C(=O)N[C@H](COCc1ccccc1)c1nnnn1CCCC(=O)N[C@H]1CC[C@H](O)CC1 | 521 nM | > 85% |  |  |  |
| CCCCNC(=O)CCCn1nnnc1[C@@H](COCc1ccccc1)NC(=O)C(C)(C)N |  | > 85% |  |  |  |
| CCCCCCCC(=O)OC[C@H](NC(=O)CNC(=O)[C@@H](N)CCCNC(=N)N)C(=O)N[C@@H](CO)C(=O)N[C@@H](Cc1ccccc1)C(=O)N[C@@H](CC(C)C)C(=O)N[C@@H](CO)C(=O)N1CCC[C@H]1C(=O)N[C@@H](CCC(=O)O)C(=O)N[C@@H](Cc1cnc[nH]1)C(=O)N[C@@H](CCC(N)=O)C(=O)N[C@@H](CCCCN)C(=O)N[C@@H](C)C(=O)N[C@@H](CCC(N)=O)C(=O)N[C@@H](CCC(N)=O)C(=O)N[C@@H](CCCNC(=N)N)C(=O)N[C@@H](CCCCN)C(=O)N[C@@H](CCC(=O)O)C(=O)N[C@@H](CO)C(=O)N[C@@H](CCCCN)C(=O)N[C@@H](CCCCN)C(=O)N1CCC[C@H]1C(=O)N1CCC[C@H]1C(=O)N[C@@H](C)C(=O)N[C@@H](CCCCN)C(=O)N[C@@H](CC(C)C)C(=O)N[C@@H](CCC(N)=O)C(=O)N1CCC[C@H]1C(=O)O |  | > 85% |  |  |  |
| CC(C)(N)C(=O)N[C@H](COCc1ccccc1)c1nnnn1CCOc1cccc(C(=O)NCCO)c1 | 8.4 nM | > 85% |  |  |  |
| CC(C)(N)C(=O)N[C@H](COCc1ccccc1)c1nnnn1CCOc1ccccc1C(=O)NCCO | 11 nM | > 85% |  |  |  |
| CC(C)(N)C(=O)N[C@H](COCc1ccccc1)c1nnnn1CCCC(=O)NCCO | 40 nM | > 85% |  |  |  |
| CC(C)(N)C(=O)N[C@H](COCc1ccccc1)c1nnnn1CCCC(=O)NCCC(=O)O | 204 nM | > 85% |  |  |  |
| CC(C)(N)C(=O)N[C@H](COCc1ccccc1)c1nnnn1CCCC(=O)NCCCO | 27 nM | > 85% |  |  |  |
| CC(C)(N)C(=O)N[C@H](COCc1ccccc1)c1nnnn1CCNC(=O)CCS(C)(=O)=O | 14.7 nM | > 85% |  |  |  |
| CC(C)(N)C(=O)N[C@H](COCc1ccccc1)c1nnnn1CCOC(=O)NCCCCO |  | > 85% | 264% |  |  |
| CC(C)(N)C(=O)N[C@H](COCc1ccccc1)c1nnnn1CCCC(=O)NCCc1ccccc1 | 23 nM | > 85% |  |  |  |
| CC(C)(N)C(=O)N[C@H](COCc1ccccc1)c1nnnn1CCCC(=O)NCCc1cccc(S(=O)(=O)CCO)c1 | 105 nM | > 85% |  |  |  |
| CC(C)(N)C(=O)N[C@H](COCc1ccccc1)c1nnnn1CCCC(=O)NCc1ccccc1 | 32 nM | > 85% |  |  |  |
| CCOC(=O)CCNC(=O)CCCn1nnnc1[C@@H](COCc1ccccc1)NC(=O)C(C)(C)N | 140 nM | > 85% |  |  |  |
| CC(C)(N)C(=O)N[C@H](COCc1ccccc1)c1nnnn1CCCC(=O)NCC(F)(F)F | 26 nM | > 85% |  |  |  |
| CC(C)(N)C(=O)N[C@H](COCc1ccccc1)c1nnnn1CCCC(=O)Nc1ccccc1 | 70 nM | > 85% |  |  |  |
| CC(C)(N)C(=O)N[C@H](COCc1ccccc1)c1nnnn1CCCC(=O)NCCCc1ccccc1 | 33 nM | > 85% |  |  |  |

The next lines start with results.

| EC50 [1] | Intrinsic activity [1] | SMILES | Activity [2] | Activity [3] | Activity [4] |
| --- | --- | --- | --- | --- | --- |
| 3 nM | > 85% | CC(C)(N)C(=O)N[C@H](COCc1ccccc1)c1nnnn1CCOc1cccc(C(=O)NCCCCO)c1 |  |  |  |
| 4.4 nM | > 85% | CC(C)(N)C(=O)N[C@H](COCc1ccccc1)c1nnnn1CCNC(=O)CCCCO | 722% |  |  |
| 1.4 nM | > 85% | CC(C)(N)C(=O)N[C@H](COCc1ccccc1)c1nnnn1CCCC(=O)NCCS(N)(=O)=O | 408% |  |  |
| 2.9 nM | > 85% | CN(CCc1cccc(S(=O)(=O)CCO)c1)C(=O)CCCn1nnnc1[C@@H](COCc1ccccc1)NC(=O)C(C)(C)N |  |  |  |
| 1.8 nM | > 85% | CC(C)(N)C(=O)N[C@H](COCc1ccccc1)c1nnnn1CCCC(=O)NCCCCO |  |  |  |
| 3.1 nM | > 85% | CN(CCc1cccc(O)c1)C(=O)CCCn1nnnc1[C@@H](COCc1ccccc1)NC(=O)C(C)(C)N |  |  |  |
| 4.1 nM | > 85% | CC(C)(N)C(=O)N[C@H](COCc1ccccc1)c1nnnn1CCCC(=O)NCCS(C)(=O)=O |  |  |  |
| 0.2 nM | > 85% | CC(C)(N)C(=O)N[C@H](COCc1ccccc1)c1nnnn1CCCC(=O)NCCSCCO |  |  |  |
| 0.6 nM | > 85% | CC(C)(N)C(=O)N[C@H](COCc1ccccc1)c1nnnn1CCCC(=O)NCCCCCCO | 522% |  |  |
| 1.3 nM | > 85% | CC(C)(N)C(=O)N[C@H](COCc1ccccc1)c1nnnn1CCCC(=O)NCCCCCO |  |  |  |
| 0.2 nM | > 85% | CC(C)(N)C(=O)N[C@H](COCc1ccccc1)c1nnnn1CCCC(=O)NCCS(=O)(=O)CCO | 1290% | 956% | 398% |
| 7.6 nM | > 85% | CC(C)(N)C(=O)N[C@H](COCc1ccccc1)c1nnnn1CCCC(=O)NCCC(N)=O |  |  |  |
| 0.7 nM | > 85% | CC(C)(N)C(=O)N[C@H](COCc1ccccc1)c1nnnn1CCCC(=O)NCCOCCO |  |  |  |
| 3.3 nM | > 85% | CC(C)(N)C(=O)N[C@H](COCc1ccccc1)c1nnnn1CCCC(=O)NCCN1CCNC1=O |  |  |  |
| 0.9 nM | > 85% | CC(C)(N)C(=O)N[C@H](COCc1ccccc1)c1nnnn1CCOc1ccccc1C(=O)NCCCCO |  |  |  |
| 0.64 nM | > 85% | CC(C)(N)C(=O)N[C@H](COCc1ccccc1)c1nnnn1CCNC(=O)CCc1cccc(O)c1 |  |  |  |
| 0.2 nM | > 85% | CC(C)(N)C(=O)N[C@H](COCc1ccccc1)c1nnnn1CCCC(=O)NCCc1cccc(O)c1 | 606% |  |  |
